FGF22 binding = FGF22 (human) thermal shift binding | recombinant FGF22 thermal shift, SYPRO orange fluorescence; percent of sucrose octasulfate shift, DMSO zero | activity (Tm shift, normalised), % at 9.99 µM | 340,000 compounds, 1.5% hits | AID 651658;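 active = mean Tm shift, scaled 0 neutral to 100 positive control, at about 1.3% or above, every replicate too, limit read from the data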
Granule exo inh = lytic granule exocytosis inhibition; 360,000 compounds, 0.66% hits; TALL-104 LAMP-1 surface exposure, flow cytometry; cells stimulated with thapsigargin and PMA; AID 651702; inhibition, % at 10 µM;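 active = inhibition above about 55%, limit read from the data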
MT1-MMP act inh = inhibitors of human MT1-MMP activation; P50281; HT1080 RFP-PRO-GFP cells, GFP/RFP ratio fluorescence, overnight; percent of plate control window, DMSO zero; GFP/RFP ratio change, % at 20 µM; 360,000 compounds, 0.061% hits;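 active = GFP/RFP ratio change of at least 30% with cell ATP level not reduced by more than half and red fluorescence within 50% of control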
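Read-out: GFP/RFP fluorescence ratio; Test system: RFP-PRO-GFP reporter HT1080 cells; Compound dosing: single-point 20 µM compound, 1% DMSO; Times: overnight compound exposure at 37 °C.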
ABCB6 inh 2 = human ABCB6 transporter inhibition; Q9NP58; K562-ABCB6 porphyrin accumulation, flow cytometry, 1 h; active compounds read low; fluorescence ratio to DMSO, % at 10 µM; 360,000 compounds, 0.19% hits; AID 602162;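 active = fluorescence ratio to DMSO below 75%, the collection mean minus 3 SD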;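 note: signal is porphyrin accumulated inside mitochondria; lower ratio means ABCB6 inhibition with less porphyrin fluorescence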
DAGLB inh = diacylglycerol lipase beta (human) inhibition; inhibition, % at 5.17 µM; Q8NCG7; AID 504411; 340,000 compounds, 0.059% hits; HEK293T DAGLB membrane lysate, EnzChek fluorogenic substrate; in the data active = inhibition above about 34%
VLA-4 inh = inhibition in a human VLA-4 binding assay; 330,000 compounds, 0.2% hits; P13612; inhibition, % (about 7 µM as worked out from the volumes in the protocol); VLA-4 expressing cells, ligand binding flow cytometry; in the data active = inhibition above about 50%
Target sequence (P13612 whole entry, looked up): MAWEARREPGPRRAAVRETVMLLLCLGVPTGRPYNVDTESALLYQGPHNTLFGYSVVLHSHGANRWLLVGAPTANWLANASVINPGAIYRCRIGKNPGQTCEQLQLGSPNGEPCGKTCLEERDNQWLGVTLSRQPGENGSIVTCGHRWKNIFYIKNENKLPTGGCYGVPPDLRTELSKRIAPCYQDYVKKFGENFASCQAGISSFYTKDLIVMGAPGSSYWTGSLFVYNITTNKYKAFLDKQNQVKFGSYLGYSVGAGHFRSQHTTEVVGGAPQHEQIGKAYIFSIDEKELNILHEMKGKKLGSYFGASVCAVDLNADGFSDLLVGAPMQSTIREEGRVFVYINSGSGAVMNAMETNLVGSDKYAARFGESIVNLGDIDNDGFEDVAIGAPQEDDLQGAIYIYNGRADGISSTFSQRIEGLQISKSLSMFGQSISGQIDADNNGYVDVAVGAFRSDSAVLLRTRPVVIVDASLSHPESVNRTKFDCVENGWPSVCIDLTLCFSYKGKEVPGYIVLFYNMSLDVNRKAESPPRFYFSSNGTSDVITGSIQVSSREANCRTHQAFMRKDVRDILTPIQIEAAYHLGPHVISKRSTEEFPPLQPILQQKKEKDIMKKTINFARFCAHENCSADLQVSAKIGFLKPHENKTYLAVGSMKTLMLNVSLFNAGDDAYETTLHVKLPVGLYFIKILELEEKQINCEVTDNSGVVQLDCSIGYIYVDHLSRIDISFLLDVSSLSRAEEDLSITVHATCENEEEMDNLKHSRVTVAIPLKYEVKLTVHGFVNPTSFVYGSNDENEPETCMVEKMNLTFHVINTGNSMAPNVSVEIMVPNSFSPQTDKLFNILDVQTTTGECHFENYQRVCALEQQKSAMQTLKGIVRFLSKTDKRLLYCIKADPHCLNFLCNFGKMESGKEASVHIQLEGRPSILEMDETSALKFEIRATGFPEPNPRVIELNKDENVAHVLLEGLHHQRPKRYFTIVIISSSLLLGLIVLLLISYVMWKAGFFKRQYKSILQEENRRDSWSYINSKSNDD
Each line names hits and unclear results; the compound was inactive in the other large screens. A selection: hits, their analogues and other compounds. The true share with any hit is near 2%.

O=C(Cc1ccccc1)N/N=C/c1cc(Br)cc(Br)c1O	none
CCCc1cc2c(=O)c(-c3cscn3)c(C(=O)OCC)oc2cc1O	FGF22 binding 43
C[C@H](CO)N1C[C@H](C)[C@H](CN(C)C(=O)c2ccccn2)Oc2ncc(C#Cc3ccccn3)cc2C1=O	none (no result: Granule exo inh, MT1-MMP act inh, ABCB6 inh 2, DAGLB inh, VLA-4 inh)
Cc1noc(C)c1S(=O)(=O)Nc1ccc2c(c1)C(=O)N([C@@H](C)CO)C[C@H](C)[C@H](CN(C)C(=O)Nc1ccc3c(c1)OCO3)OCCCC[C@H](C)O2	none (no result: Granule exo inh, MT1-MMP act inh, ABCB6 inh 2, DAGLB inh, VLA-4 inh)
COc1cccc(-c2ccc(C#N)c(=O)[nH]2)c1	FGF22 binding 43
Fc1ccccc1-c1cc2ccccc2cn1	FGF22 binding 44
CC(=O)c1cccc(NC(=O)CSc2n[nH]c(=O)n2C2CC2)c1	FGF22 binding 43
COc1ccc(S(=O)(=O)Nc2ccc3c(c2)C(=O)N([C@@H](C)CO)C[C@@H](C)[C@H](CN(C)C(=O)Nc2ccc(F)cc2)OCCCC[C@@H](C)O3)cc1	FGF22 binding 18 (no result: Granule exo inh, MT1-MMP act inh, ABCB6 inh 2, DAGLB inh, VLA-4 inh)
O=S(=O)(c1cccs1)N1CCCCN2[C@H](CO)[C@H](c3ccc(C4=CCCCC4)cc3)[C@@H]2C1	none (no result: Granule exo inh, MT1-MMP act inh, ABCB6 inh 2, DAGLB inh, VLA-4 inh)
COC(=O)Cn1cnc2sc3c(c2c1=O)CCCC3	FGF22 binding 43
CCN1C(=O)/C(=C2/C=Cc3ccccc3N2CC)SC1=S	none
COc1ccc(CCCc2nnc(SCc3nc4ccccc4c(=O)[nH]3)n2C)cc1C	FGF22 binding 43
CCC(=O)Nc1cc(C(=O)O)ccc1Sc1ccc(Cl)cc1	FGF22 binding 44.0
Cc1ccc(-n2c(SCC(=O)N3CCCc4ccccc43)nnc2-c2cccnc2)c(C)c1	FGF22 binding 43
COc1cc(NC(=O)CN(C)S(=O)(=O)c2ccc(C)cc2)cc(OC)c1	none (no result: FGF22 binding)
CCOc1nc(N2CCOCC2)nc(C)c1[N+](=O)[O-]	FGF22 binding 44
COc1ccccc1S(=O)(=O)N1C[C@H](O)COC[C@@H]2O[C@H](CC(=O)O)CC[C@H]21	none (no result: Granule exo inh, MT1-MMP act inh, ABCB6 inh 2, DAGLB inh, VLA-4 inh)
O=C(NCC[C@@H]1CC[C@H](NS(=O)(=O)Cc2ccccc2)[C@H](CO)O1)C1CCOCC1	none (no result: Granule exo inh, MT1-MMP act inh, ABCB6 inh 2, DAGLB inh, VLA-4 inh)
COc1ccc(NC(=O)N2CCN(S(C)(=O)=O)CC2)cc1	FGF22 binding 43
CC(=O)Nc1ccc(N2C(=O)CSC2c2cccc([N+](=O)[O-])c2)cc1 (centres undefined)	FGF22 binding 44
Cc1ccc(C(=O)N2CCN(S(=O)(=O)c3ccc(C)cc3)CC2)cc1	none
CC(C)=CC(=O)OCC(=O)Nc1ccc(SC(F)F)cc1	FGF22 binding 44
O=C(Cn1cc2c(n1)CCCCC2)NC1CCN(Cc2ccccc2)CC1	FGF22 binding 43.1
COc1cccc(Cn2cnc(-c3ccccc3OC)c2C2CC2)c1	FGF22 binding 43.3 (no result: DAGLB inh, VLA-4 inh)
O=C(CSc1nc2ccccc2[nH]1)NCc1ccc(F)cc1	FGF22 binding 43
Cc1cc(Cl)ccc1OC(C)C(=O)Nc1ccc(C(=O)Nc2ccccc2C(=O)O)cc1 (centres undefined)	FGF22 binding 1.4
CCC(=O)Nc1ccc(Cl)c(NC(=S)NC(=O)COc2ccccc2)c1	FGF22 binding 44
C[C@@H](CO)NC(=O)c1nc[nH]c1C(=O)N[C@H](C)c1ccccc1	FGF22 binding 43 (no result: VLA-4 inh)
CC1(C)Cc2c(sc(NC(=O)COc3ccc(Cl)cc3)c2C#N)C(C)(C)N1	none (no result: FGF22 binding)
CC(C)(C)c1[nH]nc2c1C(c1ccsc1)C(C#N)=C(N)O2 (centres undefined)	FGF22 binding 43
CN(Cc1nc(-c2cnccn2)no1)C1CC(C)(C)NC(C)(C)C1	FGF22 binding 43.3
FC(F)Sc1ccc(NC(=S)NCc2ccccc2)cc1	FGF22 binding 43
CC1(C(=O)NCCCN2CCOCC2)Oc2cccnc2NC1=O (centres undefined)	FGF22 binding 43
CCCCN1C(=O)C(CC(=O)NCc2ccco2)CC(C(=O)N(CC)CC)=C1C (centres undefined)	FGF22 binding 43.4 (no result: VLA-4 inh)
CN1/C(=C\C(=O)c2cccnc2)C(C)(C)c2ccccc21	none
Cc1cccc(NC(=S)NC(=O)c2ccc(-c3ccccc3)cc2)n1	none
CCNC(=O)C[C@H]1CC[C@@H]2[C@H](COc3ccc(NS(=O)(=O)c4ccccc4C)cc3C(=O)N2C)O1	none (no result: Granule exo inh, MT1-MMP act inh, ABCB6 inh 2, DAGLB inh, VLA-4 inh)
Cc1noc(C)c1NC(=O)Nc1ccc2c(c1)CC(=O)N([C@H](C)CO)C[C@H](C)[C@@H](CN(C)C(=O)Nc1ccc(F)cc1)O2	none (no result: Granule exo inh, MT1-MMP act inh, ABCB6 inh 2, DAGLB inh, VLA-4 inh)
O=C(CN1CCCC1)N1c2ccccc2C=Cc2ccccc21	FGF22 binding 43
CC1(C)OC2CC3C4CCC5=CC(=O)CCC5(C)C4(F)C(O)CC3(C)C2(C(=O)CO)O1 (centres undefined)	FGF22 binding 44 (no result: VLA-4 inh)
CC(C)c1ccc(/C=N/Nc2ccc(C(=O)O)cc2)cc1	FGF22 binding 44
COc1ccc(/C=C(\CC(=O)O)c2nc3ccccc3s2)cc1O	none
COc1ccc2oc(/C=C/N(C)C)c(C(=O)c3ccc(Cl)cc3)c2c1	none
CCN=c1scc(C)n1/N=C/c1cc(Br)c(O)c(Br)c1	FGF22 binding 43.1
CCc1ccc(NC(=O)CSc2ccc(-c3ccco3)nn2)cc1	FGF22 binding 43
O=[N+]([O-])c1ccc(N/N=C\c2cccn2-c2ccccc2)nc1	Granule exo inh 57 (no result: FGF22 binding, MT1-MMP act inh)
O=C(Nc1ccc(F)cc1)N1C[C@@H]2[C@H](c3ccccc31)[C@H](CO)N2C(=O)Cc1ccncc1	none (no result: Granule exo inh, MT1-MMP act inh, ABCB6 inh 2, DAGLB inh, VLA-4 inh)
CC1CCCC(NC(=O)CN(C)S(=O)(=O)c2cnc[nH]2)C1C (centres undefined)	FGF22 binding 43
CCc1ccc(S(=O)(=O)Nc2ccc(O)c3c(=O)cc(-c4ccccc4Cl)oc23)cc1	FGF22 binding 19, Granule exo inh 76
C[C@H](CO)N1C[C@H](C)[C@@H](CN(C)Cc2ccc(C(=O)O)cc2)Oc2ccc(NC(=O)Cc3ccccc3)cc2CC1=O	none (no result: Granule exo inh, MT1-MMP act inh, ABCB6 inh 2, DAGLB inh, VLA-4 inh)
Cc1ccc(C)c(NC(=O)Cn2cnc3c(oc4ccccc43)c2=O)c1	FGF22 binding 45
CCOc1ccccc1NC(=O)NCCCCc1ccccc1	none
COc1cc(/C=C2\SC(=Nc3ccccc3)N(CCc3c[nH]c4ccccc34)C2=O)ccc1OC(C)C(=O)O (centres undefined)	ABCB6 inh 2 73.0 (no result: FGF22 binding)
CCOC(=O)CC1(C)Sc2ccccc2N1S(=O)(=O)c1ccc(C)cc1 (centres undefined)	FGF22 binding 43 (no result: ABCB6 inh 2, DAGLB inh, VLA-4 inh)
C/C(=N\OCc1ccc(C#N)cc1)c1ccc(S(=O)(=O)N(C)C)cc1	none
Cc1sc(C(C2C(=O)CC(C)(C)CC2=O)C2C(=O)CC(C)(C)CC2=O)cc1[N+](=O)[O-]	Granule exo inh 73
COc1cccc(-c2ccc([C@H]3[C@H](CO)N4C(=O)CN(C(=O)NC(C)C)C[C@@H]34)cc2)c1	none (no result: Granule exo inh, MT1-MMP act inh, ABCB6 inh 2, DAGLB inh, VLA-4 inh)
COc1ccc(-c2cc(C(F)F)n3ncc(C(=O)NCC4CCCO4)c3n2)cc1 (centres undefined)	none (no result: FGF22 binding)

Screening data: PubChem, several laboratories
